Test results reported in ChEMBL document CHEMBL5233202, “Metabolically stable apelin-analogues, incorporating cyclohexylalanine and homoarginine, as potent apelin receptor activators” (RSC Med Chem, 2021).
Non-standard residues stand in square brackets, D forms with d. Residues, ends and D or L forms follow the SMILES beside them. Phe(4-Br) = N[C@@H](Cc1ccc(Br)cc1)C(=O)O; hArg = N=C(N)NCCCC[C@H](N)C(=O)O; Cha = N[C@@H](CC1CCCCC1)C(=O)O; NMeL = CN[C@@H](CC(C)C)C(=O)O; Nle = CCCC[C@H](N)C(=O)O; Aib = CC(C)(N)C(=O)O

Tests used:
Mus musculus [1] = assay: Hypotensive effect in anesthetized wild type mouse assessed as total time duration of hypotensive effect at 1.4 uM/Kg, iv administered via right jugular vein measured for 60 mins; assay type: functional; conditions: 1 h
Procedure, shortened: (§1)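 Anesthetized mice received peptide at 1.4 μM kg−1 body weight, or equal-volume saline, by injection into the right jugular vein (n = 3). HR, MABP, SBP and DBP were recorded from blood pressure traces and reported as mean ± S.E.M.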

Neprilysin (NEP) = Neprilysin (NEP) (Homo sapiens, UniProt P08473); assay: Proteolytic stability assessed as recombinant human NEP-mediated compound degradation by measuring half life incubated for 24 hrs by LC-MS analysis; assay type: ADME; conditions: recombinant human neprilysin (NEP)
Neprilysin (NEP), sequence (P08473 whole entry): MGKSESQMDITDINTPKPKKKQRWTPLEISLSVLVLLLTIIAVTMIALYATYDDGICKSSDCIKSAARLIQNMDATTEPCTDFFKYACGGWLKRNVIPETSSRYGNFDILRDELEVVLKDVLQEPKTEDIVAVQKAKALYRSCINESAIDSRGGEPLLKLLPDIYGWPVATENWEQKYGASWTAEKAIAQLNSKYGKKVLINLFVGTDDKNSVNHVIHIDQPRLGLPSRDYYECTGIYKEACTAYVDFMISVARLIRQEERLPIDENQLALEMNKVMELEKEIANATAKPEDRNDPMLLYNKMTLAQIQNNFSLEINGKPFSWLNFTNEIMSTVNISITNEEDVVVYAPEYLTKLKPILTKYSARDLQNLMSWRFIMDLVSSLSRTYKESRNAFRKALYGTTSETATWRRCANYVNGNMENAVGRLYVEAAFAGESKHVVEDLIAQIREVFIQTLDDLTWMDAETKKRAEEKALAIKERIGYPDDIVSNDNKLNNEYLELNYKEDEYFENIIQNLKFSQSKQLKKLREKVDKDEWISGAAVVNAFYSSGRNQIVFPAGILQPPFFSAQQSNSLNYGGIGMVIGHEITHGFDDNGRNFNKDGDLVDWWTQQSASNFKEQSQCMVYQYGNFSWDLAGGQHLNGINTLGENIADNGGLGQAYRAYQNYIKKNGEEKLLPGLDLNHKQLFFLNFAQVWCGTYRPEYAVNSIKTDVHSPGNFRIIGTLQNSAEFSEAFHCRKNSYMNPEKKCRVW

Apelin receptor [2] = biological target: T1, Apelin receptor (Homo sapiens, UniProt P35414); assay: Activation of recombinant human APJ receptor expressed in rat Chem-5 cells assessed as increase in Ca2+ mobilization by FLIPR Calcium 6-QF fluorescent dye based assay; assay type: cell-based
T1 sequence (P35414 whole entry): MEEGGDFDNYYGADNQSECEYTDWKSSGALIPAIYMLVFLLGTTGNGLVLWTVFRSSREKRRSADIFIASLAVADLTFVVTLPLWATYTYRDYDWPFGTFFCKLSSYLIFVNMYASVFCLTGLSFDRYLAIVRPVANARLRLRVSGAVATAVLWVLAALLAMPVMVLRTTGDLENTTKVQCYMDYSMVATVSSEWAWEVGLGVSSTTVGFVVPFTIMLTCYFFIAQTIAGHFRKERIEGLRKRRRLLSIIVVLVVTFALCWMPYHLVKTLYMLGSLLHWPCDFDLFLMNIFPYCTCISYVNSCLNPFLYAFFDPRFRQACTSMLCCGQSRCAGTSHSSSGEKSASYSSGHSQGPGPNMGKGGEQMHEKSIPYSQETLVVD
Procedure, shortened: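 Frozen Chem-5 cells stably expressing human APJ, thawed per supplier protocol, loaded 1 h with Calcium 6-QF dye in HBSS/20 mM HEPES/0.2% DMSO/2.5 mM probenecid, pH 7.6. Cells washed three times and rested 10 min, then read on FLIPR. Agonist response taken as maximum fluorescence change over baseline. pEC50 from four-parameter logistic fit; triplicates.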

Mus musculus [3] = assay: Hypotensive effect in anesthetized wild type mouse assessed as change in mean arterial blood pressure at 1.4 uM/Kg, iv administered via right jugular vein measured for 60 mins; assay type: functional; conditions: 1 h; procedure, shortened: as §1
[4] = Stability in human plasma assessed as half life at 1 mM measured for 24 hrs by LC-MS analysis; assay type: ADME, cell-free
Procedure, shortened: (§2)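 Plasma (20 μL, human or murine) prewarmed to 37 °C, then 5 μL of 1 mM peptide added and incubated at 37 °C. Samples quenched at 1, 3, 6 and 24 h with 6 M GuHCl/80% ACN and Dans-YVG internal standard, centrifuged, solid-phase extracted and analyzed by LC-MS. Peptide/standard peak-area ratio normalized to 0 h; triplicates.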

Apelin receptor [5] = biological target: T2, Apelin receptor (Rattus norvegicus, UniProt Q9JHG3); assay: Displacement of [125I]-pyr-1-apelin-13 from EGFP tagged rat apelin receptor expressed in CHO cell membrane incubated for 3 hrs by gamma counter analysis; assay type: cell membranes
T2 sequence (Q9JHG3 whole entry): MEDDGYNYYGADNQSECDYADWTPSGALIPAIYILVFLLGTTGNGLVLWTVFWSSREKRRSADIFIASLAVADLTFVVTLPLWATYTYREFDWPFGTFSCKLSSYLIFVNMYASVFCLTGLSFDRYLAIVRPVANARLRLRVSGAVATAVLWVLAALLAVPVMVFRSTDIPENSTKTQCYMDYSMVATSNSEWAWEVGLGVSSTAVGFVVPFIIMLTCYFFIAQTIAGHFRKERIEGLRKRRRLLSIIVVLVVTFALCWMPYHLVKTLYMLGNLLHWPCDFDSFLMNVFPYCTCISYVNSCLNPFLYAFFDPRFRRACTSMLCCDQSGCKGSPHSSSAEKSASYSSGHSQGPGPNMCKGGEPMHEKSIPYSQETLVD
Procedure, shortened: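 Crude membranes (1 μg/assay) from CHO cells stably expressing wild-type rat APJ-EGFP, incubated 3 h at 20 °C with 0.2 nM [125I]-pyr-1-apelin-13 (Lys8 Bolton–Hunter monoiodinated) and competitor at various concentrations. Binding buffer: 50 mM HEPES, 5 mM MgCl2, 1% BSA, pH 7.5. Quenched with cold buffer, GF/C filtered and washed, gamma counted; triplicates.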

[6] = Protein binding in pooled human plasma at 100 uM incubated for 3 hrs by equilibrium dialysis method; assay type: ADME, cell-free; conditions: read-out: PPB (converted)
Procedure, shortened: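 Equilibrium dialysis. DMSO stock (1 mM) diluted to 100 μM final in 55% pooled human plasma stabilized with EDTA and MLN-4760, dialyzed against PBS pH 7.4 at 37 °C, 120 rpm, 3 h. Retentate diluted with PBS and dialysate with plasma, then quenched with 10% TFA/acetonitrile. Dans-YVG internal standard added, centrifuged, LC-MS.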

[7] = Stability in mouse plasma assessed as half life at 1 mM measured for 24 hrs by LC-MS analysis; assay type: ADME, cell-free; procedure, shortened: as §2

SMILES	Time (Mus musculus [1]) [min]	half-life (Neprilysin (NEP)) [h]	EC50 (Apelin receptor [2]) [nM]	Activity (Mus musculus [3]) [mmHg]	half-life at 1000 µM [4] [h]	Ki (Apelin receptor [5]) [nM]	fraction unbound at 3 h, 100 µM [6]	half-life at 1000 µM [7] [h]
CCCC[C@H](NC(=O)[C@@H]1CCCN1C(=O)CNC(=O)[C@H](CCCCN)NC(=O)[C@H](Cc1c[nH]cn1)NC(=O)[C@H](CO)NC(=O)[C@H](CC(C)C)N(C)C(=O)[C@H](CCCNC(=N)N)NC(=O)[C@@H]1CCCN1C(=O)[C@H](CCCNC(=N)N)NC(=O)[C@@H]1CCC(=O)N1)C(=O)NC(C)(C)C(=O)N[C@@H](Cc1ccc(Br)cc1)C(=O)O	26	40.3	6.76	9.52	3.54	–	–	–
CCCC[C@H](NC(=O)[C@@H]1CCCN1C(=O)CNC(=O)[C@H](CCCCN)NC(=O)[C@H](Cc1c[nH]cn1)NC(=O)[C@H](CO)NC(=O)[C@H](CC(C)C)NC(=O)[C@H](CCCNC(=N)N)NC(=O)[C@@H]1CCCN1C(=O)[C@H](CCCNC(=N)N)NC(=O)[C@@H]1CCC(=O)N1)C(=O)NC(C)(C)C(=O)N[C@@H](Cc1ccc(Br)cc1)C(=O)O	60	10.3	4.27	23.88	0.81	–	–	–
CCCC[C@H](NC(=O)[C@@H]1CCCN1C(=O)CNC(=O)[C@H](CCCCN)NC(=O)[C@H](Cc1c[nH]cn1)NC(=O)[C@H](CO)NC(=O)[C@H](CC(C)C)NC(=O)[C@H](CCCCNC(=N)N)NC(=O)[C@@H]1CCCN1C(=O)[C@H](CCCNC(=N)N)NC(=O)[C@@H]1CCC(=O)N1)C(=O)NC(C)(C)C(=O)N[C@@H](Cc1ccc(Br)cc1)C(=O)O	60	19	2.19	26.44	1.31	0.676	–	–
CCCC[C@H](NC(=O)[C@@H]1CCCN1C(=O)CNC(=O)[C@H](CCCCN)NC(=O)[C@H](Cc1c[nH]cn1)NC(=O)[C@H](CO)NC(=O)[C@H](CC1CCCCC1)NC(=O)[C@H](CCCCNC(=N)N)NC(=O)[C@@H]1CCCN1C(=O)[C@H](CCCNC(=N)N)NC(=O)[C@@H]1CCC(=O)N1)C(=O)NC(C)(C)C(=O)N[C@@H](Cc1ccc(Br)cc1)C(=O)O	57	21.9	3.72	15.33	2.58	0.372	–	–
CCCC[C@H](NC(=O)[C@@H]1CCCN1C(=O)CNC(=O)[C@H](CCCCN)NC(=O)[C@H](Cc1c[nH]cn1)NC(=O)[C@H](CO)NC(=O)[C@H](CC1CCCCC1)NC(=O)[C@H](CCCNC(=N)N)NC(=O)[C@@H]1CCCN1C(=O)[C@H](CCCNC(=N)N)NC(=O)[C@@H]1CCC(=O)N1)C(=O)NC(C)(C)C(=O)N[C@@H](Cc1ccc(Br)cc1)C(=O)O	15	22.1	2.4	0.23	1.77	0.575	–	–
CCCC[C@H](NC(=O)[C@@H]1CCCN1C(=O)CNC(=O)[C@H](CCCCN)NC(=O)[C@H](Cc1c[nH]cn1)NC(=O)[C@H](CO)NC(=O)[C@H](CC1CCCCC1)NC(=O)[C@H](CCCNC(=N)N)NC(=O)[C@@H]1CCCN1C(=O)[C@H](CCCNC(=N)N)NC(=O)[C@H](CCC(N)=O)NC(=O)[C@H](CCCNC(=N)N)NC(=O)[C@H](CCCNC(=N)N)NC(=O)[C@H](Cc1ccccc1)NC(=O)[C@@H](N)CCCCN)C(=O)NC(C)(C)C(=O)N[C@@H](Cc1ccc(Br)cc1)C(=O)O (H-KFRRQRPR[Cha]SHKGP[Nle][Aib][Phe(4-Br)]-OH)	60	47	3.8	19.72	4.34	1.58	–	–
CCCC[C@H](NC(=O)[C@@H]1CCCN1C(=O)CNC(=O)[C@H](CCCCN)NC(=O)[C@H](Cc1c[nH]cn1)NC(=O)[C@H](CO)NC(=O)[C@H](CC(C)C)N(C)C(=O)[C@H](CCCNC(=N)N)NC(=O)[C@@H]1CCCN1C(=O)[C@H](CCCNC(=N)N)NC(=O)[C@H](CCC(N)=O)NC(=O)[C@H](CCCNC(=N)N)NC(=O)[C@H](CCCNC(=N)N)NC(=O)[C@H](Cc1ccccc1)NC(=O)[C@@H](N)CCCCN)C(=O)NC(C)(C)C(=O)N[C@@H](Cc1ccc(Br)cc1)C(=O)O (H-KFRRQRPR[NMeL]SHKGP[Nle][Aib][Phe(4-Br)]-OH)	60	> 48	2.75	31.98	8.29	–	0.45	0.99
CCCC[C@H](NC(=O)[C@@H]1CCCN1C(=O)CNC(=O)[C@H](CCCCN)NC(=O)[C@H](Cc1c[nH]cn1)NC(=O)[C@H](CO)NC(=O)[C@H](CC(C)C)NC(=O)[C@H](CCCCNC(=N)N)NC(=O)[C@@H]1CCCN1C(=O)[C@H](CCCNC(=N)N)NC(=O)[C@H](CCC(N)=O)NC(=O)[C@H](CCCNC(=N)N)NC(=O)[C@H](CCCNC(=N)N)NC(=O)[C@H](Cc1ccccc1)NC(=O)[C@@H](N)CCCCN)C(=O)NC(C)(C)C(=O)N[C@@H](Cc1ccc(Br)cc1)C(=O)O (H-KFRRQRP[hArg]LSHKGP[Nle][Aib][Phe(4-Br)]-OH)	60	40.6	6.76	40.45	3.06	0.832	–	–
CCCC[C@H](NC(=O)[C@@H]1CCCN1C(=O)CNC(=O)[C@H](CCCCN)NC(=O)[C@H](Cc1c[nH]cn1)NC(=O)[C@H](CO)NC(=O)[C@H](CC1CCCCC1)NC(=O)[C@H](CCCCNC(=N)N)NC(=O)[C@@H]1CCCN1C(=O)[C@H](CCCNC(=N)N)NC(=O)[C@H](CCC(N)=O)NC(=O)[C@H](CCCNC(=N)N)NC(=O)[C@H](CCCNC(=N)N)NC(=O)[C@H](Cc1ccccc1)NC(=O)[C@@H](N)CCCCN)C(=O)NC(C)(C)C(=O)N[C@@H](Cc1ccc(Br)cc1)C(=O)O (H-KFRRQRP[hArg][Cha]SHKGP[Nle][Aib][Phe(4-Br)]-OH)	60	46.4	4.37	44.9	6.28	1.1	0.35	0.52
